Data published in article PMC3145891 (Naunyn-Schmiedeberg's Archives of Pharmacology, 2011).
“And” between values parts separate entries of the source, which are not always exact repeats. Equal values may be shown once. “Also recorded” adds a separate entry of the source.

Assays:
[1] = tested on: cAMP antibody (ENZO cAMP-EIA); test: ENZO cAMP-EIA, acetylation protocol; assay type: binding; conditions: for Specificity ENZO cAMP-EIA: EC50cAMP/EC50Analog, acetylated
[2] = tested on: cAMP and cGMP antibodies of the tested immunoassays; test: Interference with the tested cAMP and cGMP immunoassays; assay type: binding
[3] = tested on: cAMP antibody (IBL cAMP-RIA); test: IBL cAMP-RIA; assay type: binding; conditions: for Specificity IBL cAMP-RIA: EC50cAMP/EC50Analog
[4] = tested on: cGMP antibody (ENZO cGMP-EIA); test: ENZO cGMP-EIA, acetylation protocol; assay type: binding; conditions: for Specificity ENZO cGMP-EIA: EC50cGMP/EC50Analog, acetylated
[5] = tested on: cGMP antibody (IBL cGMP-RIA); test: IBL cGMP-RIA; assay type: binding; conditions: for Specificity IBL cGMP-RIA: EC50cGMP/EC50Analog; for Binding constant relative to cGMP: IBL cGMP-RIA
[6] = tested on: PKA (VASP phosphorylation) in human platelets; test: VASP phosphorylation western blot, pVASP Ser-157; assay type: cell-based; conditions: pVASP antibody 5C6
How it was run: (§1)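 Washed human platelets were exposed to various analog concentrations for the indicated times. Protein extracts (10 µg) were run on 9% reducing SDS-PAGE and wet-blotted to nitrocellulose. Blots were blocked in 3% milk/Tris-saline-Tween and probed 1:10,000 with 16C2 (pVASP Ser-239, PKG site) or 5C6 (pVASP Ser-157, PKA site). HRP goat anti-mouse (1:5,000) and ECL gave detection.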

PKA II = conditions: ref Poppe et al. (2008); cited from earlier work
PKG Iβ = conditions: ref Poppe et al. (2008); cited from earlier work
[7] = tested on: cGMP antibody (ENZO cGMP-EIA); test: ENZO cGMP-EIA, non-acetylated; assay type: binding; conditions: non-acetylated cGMP-EIA from ENZO
human platelets = test: Cell membrane permeability in washed human platelets; assay type: in vitro ADME; conditions: for cNMP conc. inside platelets (% of external): washed human platelets, 37°C, normally 20 min; for Time to equilibrium of inside/outside concentration: platelets, Fig. 1b
How it was run: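 Human blood from medication-free donors was collected into citrate–EGTA buffer. Platelet-rich plasma (300×g) was pelleted (380×g), washed in Hepes buffer pH 7.4 and used at 3 × 10^8 platelets/ml. Cells were exposed to analogs at 37°C, normally for 20 min or over a time course. They were lysed in […] buffer pH 8.1 with 1 mM IBMX on ice, then freeze/thaw and needle disruption. Lyophilized supernatant went to EIA, assuming a 5.2 fl cell volume.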

[8] = tested on: PKG (VASP phosphorylation) in human platelets; test: VASP phosphorylation western blot, pVASP Ser-239; assay type: cell-based; conditions: for Concentration for maximal VASP phosphorylation: after 20 min, pVASP antibody 16C2
How it was run: as §1

CHO cells = test: Cell membrane permeability in CHO cells; assay type: in vitro ADME, Chinese hamster; conditions: serum-free medium, normally 20 min
How it was run: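 CHO cells were grown in DMEM with 10% FBS and 1% penicillin/streptomycin at 37°C, 5% CO2. Cells were exposed to various analog concentrations in serum-free medium, normally for 20 min, then PBS-washed. Lysis used hypotonic buffer on ice for 30 min, scraping, liquid-nitrogen freeze/thaw and needle disruption. Cleared supernatant was lyophilized for EIA. Intracellular concentration assumed a 1.5 pl cell volume; % permeability = intracellular/extracellular […].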

[9] = tested on: cGMP antibody (Cayman cGMP-EIA); test: Cayman cGMP-EIA; assay type: binding; conditions: EC50cGMP/EC50Analog

SMILES: Nc1ncnc2c1nc(Br)n2C1OC2COP(O)(=S)OC2C1O (single isomer, unassigned) [Rp-8-Br-cAMPS, 8-Bromoadenosine-3`,5`- cyclic monophosphorothioate, Rp-isomer]
- Specificity ENZO cAMP-EIA [1]: 0.003

SMILES: CCCCCCC(C(C)O)n1cnc2c(N)ncnc21.Cl (stereo not shown) [EHNA, 3-(6-aminopurin-9-yl)nonan-2-ol hydrochloride]
- Interference / cross-reaction with the tested immunoassays, result in words [2]: do not interfere

SMILES: CCCC(=O)Nc1ncnc2c1ncn2[C@@H]1O[C@@H]2COP(=O)(O)O[C@H]2[C@H]1O [6-MB-cAMP, N^6-Monobutyryladenosine-3`,5`-cyclic monophosphate]
- Specificity IBL cAMP-RIA [3]: 0.012
- Specificity ENZO cAMP-EIA [1]: 0.004

SMILES: CO[C@@H]1[C@@H]2OP(=O)(O)OC[C@H]2O[C@H]1n1c(Sc2ccc(Cl)cc2)nc2c(N)ncnc21 [8-pCPT-2′-OMe-cAMP, 8-(4-Chlorophenylthio)-2`-O-methyladenosine-3`,5`- cyclic monophosphate]
- Specificity IBL cAMP-RIA [3]: 0.0066
- Specificity ENZO cGMP-EIA [4]: 0.0002
- Specificity ENZO cAMP-EIA [1]: 0.0003
- Specificity IBL cGMP-RIA [5]: <10^−4

SMILES: O[C@@H]1[C@@H]2OP(O)(=S)OC[C@H]2O[C@H]1n1cnc2cc(Cl)c(Cl)cc21 (single isomer, unassigned) [Sp-5,6-DCl-cBIMPS]
- Specificity IBL cAMP-RIA [3]: 0.005
- Concentration needed for comparable VASP phosphorylation (PKA activation) [6]: 100 µM
- Activation PKA II Ka (PKA II): 0.12 µM

SMILES: Nc1nc2c(ncn2[C@H]2C[C@@H]3OP(=O)(O)OC[C@H]3O2)c(=O)[nH]1 [2′-dcGMP, 2`- Deoxyguanosine- 3`,5`- cyclic monophosphate]
- Activation PKG Iβ Ka (PKG Iβ): 21 µM
- Relative binding EC50cGMP/EC50Analog [7]: 2.2 and 2.21
- Diffusion into the cell, result in words (human platelets; compounds with log Kw < 1): too hydrophilic for any diffusion into the cell
- cNMP conc. inside platelets (% of external) (human platelets): 0.5 ± 0.1%
- Specificity ENZO cGMP-EIA [4]: 0.052
- VASP phosphorylation (PKG site), result in words ([8]; concentrations up to 2 mM): no VASP phosphorylation
- cNMP conc. inside CHO cells (% of external) (CHO cells): 0.3 ± 0.5%

SMILES: Nc1ncnc2c1nc(Br)n2[C@@H]1O[C@@H]2COP(=O)(O)O[C@H]2[C@H]1O [8-Br-cAMP, 8-Bromoadenosine-3`,5`- cyclic monophosphate]
- Specificity IBL cAMP-RIA [3]: 0.026
- Concentration needed for comparable VASP phosphorylation (PKA activation) [6]: 500 µM
- Activation PKA II Ka (PKA II): 0.09 µM
- Specificity ENZO cAMP-EIA [1]: 0.004

SMILES: Nc1ncnc2c1nc(Sc1ccc(Cl)cc1)n2[C@@H]1O[C@@H]2COP(=O)(O)O[C@H]2[C@H]1O [8-pCPT-cAMP, 8-(4-Chlorophenylthio)adenosine-3`,5`- cyclic monophosphate]
- Specificity ENZO cAMP-EIA [1]: 0.0005

SMILES: CC(C)Cn1c(=O)n(C)c(=O)c2[nH]cnc21 [IBMX, 3-Isobutyl-1-methylxanthine]
- Specificity IBL cAMP-RIA [3]: <10^−4
- Interference / cross-reaction with the tested immunoassays, result in words [2]: do not interfere
- Specificity ENZO cGMP-EIA [4]: <10^−6
- Specificity ENZO cAMP-EIA [1]: <10^−5
- Specificity Cayman cGMP-EIA [9]: <10^−5
- Specificity IBL cGMP-RIA [5]: <10^−6

SMILES: Nc1ncnc2c1ncn2[C@@H]1O[C@@H]2COP(O)(=S)O[C@H]2[C@H]1O (single isomer, unassigned) [Rp-cAMPS, Adenosine- 3`,5`- cyclic monophosphorothioate, Rp-isomer]
- Specificity IBL cAMP-RIA [3]: 0.67
- Binding constant relative to cAMP ([3]; IBL cAMP-RIA): ~66%
- Cross-reactivity in the cAMP-EIA, result in words [1]: strong cross-reactivity; also recorded: significant cross-reactivity
- Specificity ENZO cAMP-EIA [1]: 0.68

SMILES: Nc1nc2c(nc(Sc3ccc(Cl)cc3)n2C2O[C@@H]3COP(=O)(O)O[C@H]3[C@H]2O)c(=O)[nH]1 (stereo in doubt) [8-pCPT-cGMP, 8-(4-Chlorophenylthio)guanosine-3`,5`- cyclic monophosphate]
- Activation PKG Iβ Ka (PKG Iβ): 0.9 µM
- Time to equilibrium of inside/outside concentration (human platelets): 10 to 20 min
- cNMP conc. inside platelets (% of external) (human platelets): 19.6 ± 4.7%
- Cross-reactivity / binding to the cGMP antibody in the EIA, result in words [4]: strong cross-reactivity
- Specificity ENZO cGMP-EIA [4]: 2.40
- Concentration for maximal VASP phosphorylation ([8]; human platelets): 50 µM
- Specificity Cayman cGMP-EIA [9]: 0.0008
- Specificity IBL cGMP-RIA [5]: 0.30
- Binding constant relative to cGMP [5]: ~30%

SMILES: O=C(Nc1ncnc2c1ncn2[C@@H]1O[C@@H]2COP(=O)(O)OC2C1O)c1ccccc1 (stereo in doubt) [6-Bnz-cAMP, N^6-Benzoyladenosine-3`,5`- cyclic monophosphate]
- Specificity IBL cAMP-RIA [3]: 0.009
- Specificity ENZO cAMP-EIA [1]: 0.006

SMILES: O=c1c2nc(Br)n([C@@H]3O[C@@H]4COP(=O)(O)O[C@H]4[C@H]3O)c2nc2[nH]c(-c3ccccc3)cn12 [8-Br-PET-cGMP, β-Phenyl-1,N^2-etheno-8-Bromoguanosine-3`,5`- cyclic monophosphate]
- Activation PKG Iβ Ka (PKG Iβ): 0.009 µM
- Relative binding EC50cGMP/EC50Analog [7]: 0.08
- cNMP conc. inside platelets (% of external) (human platelets): 30.9 ± 5.7%
- Specificity ENZO cGMP-EIA [4]: 0.10
- Percent of the cGMP affinity to the antibody ([4]; ENZO cGMP-EIA): 10%
- Concentration sufficient to activate PKG ([8]; human platelets, VASP phosphorylation): 0.25 µM
- cNMP conc. inside CHO cells (% of external) (CHO cells): 24.1 ± 9.7%
- Specificity IBL cGMP-RIA [5]: 0.015

SMILES: Cn1c(=O)c2[nH]cnc2n(C)c1=O [Theophylline, 1,3-dimethyl-7H-purine-2,6-dione]
- Interference / cross-reaction with the tested immunoassays, result in words [2]: do not interfere

SMILES: Nc1nc2c(ncn2[C@@H]2O[C@@H]3COP(=O)(O)O[C@H]3[C@H]2O)c(=O)[nH]1 [cGMP, Guanosine- 3`,5`- cyclic monophosphate]
- Activation PKG Iβ Ka (PKG Iβ): 0.9 µM
- Relative binding EC50cGMP/EC50Analog [7]: 1.00
- Specificity ENZO cGMP-EIA [4]: 1.00
- Specificity Cayman cGMP-EIA [9]: 1.00
- Specificity IBL cGMP-RIA [5]: 1.00

SMILES: Nc1nc2c(nc(Br)n2[C@@H]2O[C@@H]3COP(=O)(O)O[C@H]3[C@H]2O)c(=O)[nH]1 [8-Br-cGMP, 8-Bromoguanosine-3`,5`- cyclic monophosphate]
- Activation PKG Iβ Ka (PKG Iβ): 1.0 µM
- Relative binding EC50cGMP/EC50Analog [7]: 6.40
- Time to equilibrium of inside/outside concentration (human platelets): 10 to 20 min
- cNMP conc. inside platelets (% of external) (human platelets): 12.1 ± 3.5%
- Cross-reactivity / binding to the cGMP antibody in the EIA, result in words [4]: strong cross-reactivity
- Specificity ENZO cGMP-EIA [4]: 4.90
- Concentration for maximal VASP phosphorylation ([8]; human platelets): 200 µM
- cNMP conc. inside CHO cells (% of external) (CHO cells): 13.5 ± 11.5%
- Specificity IBL cGMP-RIA [5]: 0.20
- Binding constant relative to cGMP [5]: ~20%

SMILES: Nc1nc2c(ncn2[C@@H]2O[C@@H]3COP(O)(=S)O[C@H]3[C@H]2O)c(=O)[nH]1 (single isomer, unassigned) [Rp-cGMPS, Guanosine- 3`,5`- cyclic monophosphorothioate, Rp-isomer]
- Specificity ENZO cGMP-EIA [4]: 0.0027
- Specificity IBL cGMP-RIA [5]: 0.10
